Measured values: ChEMBL document CHEMBL1926588, “Sulfur and selenium derivatives of quinazoline and pyrido[2,3-d]pyrimidine: synthesis and study of their potential cytotoxic activity in vitro” (Eur J Med Chem, 2012)

How the values were obtained:
[1] = Cytotoxicity against human BEAS2B cells after 72 hrs by MTT assay; type: cell-based, BEAS-2B; conditions: for GI50 at 72 h: BEAS2B cells; for LC50 / TGI: beas-2b, 72 h
Method in brief: (§1)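 MTT read-out after 72 h exposure at 37 °C in humidified 5% CO2, with five concentrations between 0.01 and 100. GI50 is 50% growth reduction versus untreated controls, TGI is complete growth inhibition, and LC50 is the concentration killing 50% of cells. Minimum three independent experiments.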

[2] = test system: MCF7; experiment: Cytotoxicity against human MCF7 cells after 72 hrs by MTT assay; type: functional; conditions: MCF7, 72 h; method in brief: as §1
[3] = test system: CCRF-CEM; experiment: Cytotoxicity against human CCRF-CEM cells after 72 hrs by MTT assay; type: functional; conditions: for CC50: read-out: LC50 (the source's name); method in brief: as §1
[4] = Cytotoxicity against human 184B5 cells after 72 hrs by MTT assay; type: cell-based; conditions: for GI50 at 72 h: 184B5 cells; for LC50 / TGI: 184b5, 72 h; method in brief: as §1
[5] = Cytotoxicity against human HTB-54 cells after 72 hrs by MTT assay; type: functional; conditions: HTB-54, 72 h; for CC50: read-out: LC50 (the source's name); method in brief: as §1
[6] = test system: HT-29; experiment: Cytotoxicity against human HT-29 cells after 72 hrs by MTT assay; type: functional; conditions: HT-29, 72 h; for CC50: read-out: LC50 (the source's name); method in brief: as §1

SMILES	GI50 at 72 h [1]	LC50 [1]	TGI [1]	GI50 [2]	LC50 [2]	TGI [2]	GI50 [3]	TGI [3]	CC50 [3]	GI50 at 72 h [4]	LC50 [4]	TGI [4]	GI50 [5]	TGI [5]	CC50 [5]	GI50 [6]	TGI [6]	CC50 [6]
CCCCCSc1nc(NCc2ccc([Se]C)cc2)c2ccccc2n1	31.2 µM	> 100 µM	> 100 µM	13 µM	> 100 µM	75.2 µM	> 100 µM	> 100 µM	> 100 µM	73 µM	> 100 µM	> 100 µM	19.8 µM	50 µM	80.2 µM	14.4 µM	> 100 µM	> 100 µM
C[Se]c1nc(N)c2ccccc2n1	23.6 µM	85.52 µM	54.56 µM	46.5 µM	> 100 µM	> 100 µM	65.1 µM	> 100 µM	> 100 µM	24.4 µM	93.68 µM	59.04 µM	18 µM	88.7 µM	> 100 µM	27.6 µM	74.8 µM	> 100 µM
CCCCC[Se]c1nc(N)c2cccnc2n1	16.3 µM	73.48 µM	44.89 µM	22.7 µM	85 µM	53.8 µM	12.9 µM	42.8 µM	72.6 µM	10.3 µM	70.14 µM	40.23 µM	8.78 µM	51 µM	98.5 µM	5.91 µM	20 µM	62.1 µM
C[Se]c1nc(N)c2cccnc2n1	39.7 µM	> 100 µM	90.81 µM	43 µM	> 100 µM	> 100 µM	68.4 µM	> 100 µM	> 100 µM	45.5 µM	> 100 µM	87.15 µM	78.2 µM	> 100 µM	> 100 µM	44.1 µM	77.3 µM	> 100 µM
CSc1nc(NCCCCCO)c2ccccc2n1	39.3 µM	> 100 µM	99.35 µM	62 µM	> 100 µM	> 100 µM	> 100 µM	> 100 µM	> 100 µM	49.9 µM	> 100 µM	> 100 µM	31.4 µM	71.4 µM	> 100 µM	> 100 µM	> 100 µM	> 100 µM
[SeH]c1nc(NCc2ccccc2)c2cccnc2n1	8.4 µM	> 100 µM	> 100 µM	0.03 µM	> 100 µM	> 100 µM	30.5 µM	68.9 µM	> 100 µM	3.7 µM	> 100 µM	9.13 µM	> 100 µM	> 100 µM	> 100 µM	6.35 µM	33.1 µM	> 100 µM
COc1ccc(CNc2nc([SeH])nc3ccccc23)cc1	37.4 µM	> 100 µM	> 100 µM	42.7 µM	> 100 µM	94 µM	> 100 µM	> 100 µM	> 100 µM	71.2 µM	> 100 µM	> 100 µM	7.11 µM	60.9 µM	> 100 µM	71.6 µM	> 100 µM	> 100 µM
CSc1nc(NCCCCCO)c2cccnc2n1	> 100 µM	> 100 µM	> 100 µM	48.9 µM	> 100 µM	> 100 µM	> 100 µM	> 100 µM	> 100 µM	> 100 µM	> 100 µM	> 100 µM	> 100 µM	> 100 µM	> 100 µM	63.9 µM	> 100 µM	> 100 µM
[SeH]c1nc(NCc2ccccc2)c2ccccc2n1	3.54 µM	> 100 µM	> 100 µM	> 100 µM	> 100 µM	> 100 µM	> 100 µM	> 100 µM	> 100 µM	20.8 µM	> 100 µM	63.63 µM	31.2 µM	> 100 µM	> 100 µM	62.2 µM	> 100 µM	> 100 µM
CSc1ccc(CNc2nc(SC)nc3ccccc23)cc1	22.7 µM	95.93 µM	59.11 µM	47.3 µM	> 100 µM	> 100 µM	> 100 µM	> 100 µM	> 100 µM	22 µM	> 100 µM	> 100 µM	7.22 µM	44.5 µM	89.1 µM	34.7 µM	> 100 µM	> 100 µM
CSc1nc(NCc2ccccc2)c2cccnc2n1	25.9 µM	97.51 µM	61.7 µM	39.4 µM	> 100 µM	> 100 µM	56.3 µM	98.5 µM	> 100 µM	49 µM	> 100 µM	> 100 µM	5.08 µM	51.6 µM	> 100 µM	87.1 µM	> 100 µM	> 100 µM
CCCCC[Se]c1nc([Se]CCCCC)c2ccccc2n1	> 100 µM	> 100 µM	> 100 µM	38.4 µM	> 100 µM	95.1 µM	65.7 µM	> 100 µM	> 100 µM	71.3 µM	> 100 µM	> 100 µM	> 100 µM	> 100 µM	> 100 µM	> 100 µM	> 100 µM	> 100 µM
CSc1ccc(CNc2nc([SeH])nc3ccccc23)cc1	0.41 µM	> 100 µM	58.21 µM	48.1 µM	> 100 µM	> 100 µM	71.9 µM	> 100 µM	> 100 µM	6.84 µM	> 100 µM	86.27 µM	45.5 µM	> 100 µM	> 100 µM	42.9 µM	> 100 µM	> 100 µM
CSc1nc(NCCCc2ccccc2)c2ccccc2n1	73.4 µM	> 100 µM	> 100 µM	77.2 µM	> 100 µM	> 100 µM	39.5 µM	87.8 µM	> 100 µM	6.77 µM	> 100 µM	> 100 µM	50.6 µM	> 100 µM	> 100 µM	19.6 µM	89.5 µM	> 100 µM
[Se]=C=NCc1ccccc1 [BENZYLISOSELENOCYANATE]	4.1 µM	69.59 µM	32.75 µM	27.9 µM	95.5 µM	61.7 µM	28.7 µM	57.7 µM	86.7 µM	15.5 µM	74.86 µM	45.15 µM	5.98 µM	33.4 µM	66.1 µM	21 µM	44.5 µM	68.1 µM
